Results: paper PMC5743405 (International Journal of Oncology, 2017)
“Also recorded” adds a separate entry of the source. Read-outs that look alike come from different tables or passages of the source.

Tests used:
MUC5B = test: RT2 qPCR primer assay, JJ012 cells; format: cell-based, human; details: 1 μg/ml PRP-1; heat map, vs nontreated control, technical triplicates
In short: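 RNA extracted from treated and control JJ012 cells, checked by spectrophotometry and reverse transcribed. SYBR Green qPCR with custom primer assays on three samples in technical triplicates. Ct normalized to the average of GAPDH and ACTB. Fold change vs control by 2^−ΔΔCt, shown as a heat map of average Ct.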

PTHR2 = test: PathHunter β-arrestin; format: cell-based; details: antagonist mode, 6 μM
PTGIR = test: PathHunter β-arrestin; format: cell-based; details: 6 μM
In short: (§1)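 β-Arrestin recruitment to GPCR read by β-galactosidase fragment complementation and chemiluminescence. Agonist: % = 100 × (test − vehicle)/(max control ligand − vehicle), hit at >30% and RLU > baseline + 3 SD. Antagonist, against EC80 agonist: % inhibition = 100 × (1 − (test − vehicle)/(EC80 − vehicle)), hit at >35% and RLU < EC80 − 3 SD.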

TBXA2R = test: PathHunter β-arrestin; format: cell-based; details: 6 μM
In short: as §1

NTSR1 = test: PathHunter β-arrestin; format: cell-based; details: antagonist mode, 6 μM
In short: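 GPCR-ED fusion and β-arrestin-EA fusion; arrestin recruitment restores β-galactosidase, read by chemiluminescence. Antagonist mode uses EC80 agonist challenge. % inhibition = 100 × (1 − (test − vehicle RLU)/(EC80 control − vehicle RLU)). Hit requires >35% inhibition and mean RLU below EC80 RLU − 3 × EC80 SD.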

[1] = test system: G1/S phase cell cycle progression; details: chondrosarcoma, cited from earlier work
FPR1 = test: PathHunter β-arrestin; format: cell-based; details: antagonist mode, 6 μM
In short: (§2)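 Engineered cells express the receptor fused to one β-galactosidase fragment (ED) and β-arrestin fused to the complementing fragment (EA). Receptor activation recruits β-arrestin, which restores enzyme activity, and this is read by chemiluminescence (RLU). Agonist % activity is 100% × (test − vehicle)/(maximal control ligand − vehicle). Antagonist mode is challenged with an EC80 control agonist, and % inhibition is 100% × (1 − (test − vehicle)/(EC80 − vehicle)). Hits require >30% activity or >35% inhibition, plus a 3×SD RLU margin.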

PTGFR = test: PathHunter β-arrestin; format: cell-based; details: antagonist mode, 6 μM
GPR109B = test: PathHunter β-arrestin; format: cell-based; details: 6 μM
In short: (§3)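 Vendor-run (DiscoveRx) PathHunter enzyme fragment complementation. β-Arrestin carries the EA fragment and the receptor carries ED; recruitment restores β-gal activity, read by chemiluminescence (RLU). Agonist % activity = vehicle-subtracted RLU relative to max control ligand (gpcrMAX) or to vehicle (orphanMAX). Antagonist % inhibition = 100% × (1 − vehicle-subtracted sample RLU / vehicle-subtracted EC80 agonist control RLU).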

GPR120 = test: PathHunter β-arrestin; format: cell-based; details: 6 μM
In short: as §3

BDKRB2 = test: PathHunter β-arrestin; format: cell-based; details: antagonist mode, 6 μM
In short: (§4)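 β-Arrestin recruitment assay: the enzyme acceptor is fused to β-arrestin and the ED fragment to the GPCR. Recruitment restores β-galactosidase, read by chemiluminescence. % activity = 100% × (test − vehicle)/(max control ligand − vehicle). % inhibition = 100% × (1 − (test − vehicle)/(EC80 control − vehicle)). An agonist hit needs >30% activity and RLU > baseline + 3×SD. An antagonist hit needs >35% inhibition and RLU < EC80 RLU − 3×SD.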

GPCR receptors = test: PathHunter β-arrestin gpcrMAX panel, agonist mode; format: cell-based; details: summary of Table I
In short: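 β-Arrestin fused to the EA fragment and GPCR fused to the ED fragment; recruitment restores β-galactosidase, read by chemiluminescence. % agonist = 100 × (mean test − mean vehicle)/(mean max control ligand − mean vehicle). Hit requires >30% activity and mean RLU above baseline + 3 × baseline SD.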

EDG5 = test: PathHunter β-arrestin; format: cell-based; details: 6 μM
In short: as §2

F2RL3 = test: PathHunter β-arrestin; format: cell-based; details: 6 μM
In short: as §2

LTB4R = test: PathHunter β-arrestin; format: cell-based; details: agonist mode, 6 μM
In short: as §3

TSHR(L) = test: PathHunter β-arrestin; format: cell-based; details: antagonist mode, 6 μM
TLR9 = test: western blot, JJ012 cells; format: cell-based, human; details: vs untreated control, overnight incubation
AGTR1 = test: PathHunter β-arrestin; format: cell-based; details: agonist mode, 6 μM
In short: as §4

CCR10 = test: PathHunter β-arrestin; format: cell-based; details: antagonist mode, 6 μM
In short: as §4

CXCR4 = test: PathHunter β-arrestin; format: cell-based; details: 6 μM
In short: as §2

Proline rich polypeptide 1 [PRP-1]
gene expression (MUC5B): high expression; also recorded: the most upregulation after the treatment with 1 μg/ml
% Inhibition (PTHR2): −1%
% Activity (PTGIR; agonist mode): 1%
% Inhibition (PTGIR; antagonist mode): −2%
% Activity (TBXA2R; agonist mode): 1%
% Inhibition (TBXA2R; antagonist mode): −10%
% Inhibition (NTSR1): −1%
cell cycle progression ([1]; ref [4],[5]): halting G1/S phase cell cycle progression
cell cycle progression ([1]; ref [6]): halts cell cycle progression in G1/S transition
% Inhibition (FPR1): −4%
% Inhibition (PTGFR): 1%
% Activity (GPR109B; agonist mode): 1%
% Inhibition (GPR109B; antagonist mode): −6%
% Activity (GPR120; agonist mode): 1%
% Inhibition (GPR120; antagonist mode): −6%
% Inhibition (BDKRB2): 5%
GPCR coupling, agonist mode (GPCR receptors): no indication that PRP-1 was G protein coupled
% Activity (EDG5; agonist mode): 1%
% Inhibition (EDG5; antagonist mode): −8%
% Activity (F2RL3; agonist mode): −1%
% Inhibition (F2RL3; antagonist mode): −1%
% Activity (LTB4R): 1%
% Inhibition (TSHR(L)): −4%
protein expression (TLR9): no indication of PRP-1 effect
% Activity (AGTR1): 2%
% Inhibition (CCR10): −3%
% Activity (CXCR4; agonist mode): 2%
% Inhibition (CXCR4; antagonist mode): 2%
